# High-throughput results deposited in PubChem by several laboratories.
# Jurkat NFkB inh – inhibitors of induced NF-kB luciferase reporter, primary screen, TCR NF-kB activation inhibitor project, cell-based, luminescence, uHTS; Jurkat, PMA/ionomycin-induced NF-kB luciferase reporter; inhibition, % at 4 µM; 330,000 compounds, 0.53% hits; AID 435003, 2010; in the data active = inhibition above about 50%
# FGF22 binding – binders of human FGF22 protein, primary screen, FGF22 synaptogenesis inhibitor project, biophysical, thermal shift, single point. Fibroblast growth factor 22 (Homo sapiens), Q9HCT0. recombinant FGF22 thermal shift, SYPRO orange fluorescence; percent of sucrose octasulfate shift, DMSO zero. activity (Tm shift, normalised), % at 9.99 µM. 340,000 compounds, 1.5% hits. AID 651658, 2012;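 active = mean Tm shift, scaled 0 neutral to 100 positive control, at about 1.3% or above, every replicate too, limit read from the data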
# Target sequence (Q9HCT0 whole entry, looked up): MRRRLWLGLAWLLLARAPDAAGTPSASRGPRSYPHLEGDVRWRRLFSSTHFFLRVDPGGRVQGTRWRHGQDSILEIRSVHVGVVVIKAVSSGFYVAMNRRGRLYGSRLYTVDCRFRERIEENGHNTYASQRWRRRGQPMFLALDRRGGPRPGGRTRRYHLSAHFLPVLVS
# 697 NFkB inh – inhibitors of PMA/ionomycin-induced NF-kB reporter, 697 cells, primary screen, B-cell NF-kB inhibitor project, cell-based, luminescence, uHTS; 697 B-cell NF-kB luciferase reporter, 16 h; inhibition, % at 4 µM; 330,000 compounds, 0.33% hits; AID 435022, 2010; in the data active = inhibition above about 35%
# NR2E3 ag-1 – inhibitors of NR2E3-RetCOR corepressor binding, primary screen, NR2E3 agonist project, biochemical, TR-FRET, GST-NR2E3, biotin-RetCOR. Photoreceptor-specific nuclear receptor (Homo sapiens), Q9Y5X4. 1536-well. inhibition of corepressor binding, % at 4.78 µM. 320,000 compounds, 0.12% hits. AID 2300, 2010;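 active = percent inhibition above the cutoff of mean plus 3 SD of all tested compounds, set per screening campaign, cut at about 20% in these data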;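 also: 0% = DMSO wells and 100% = biotin wells as full block of FRET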
# Target sequence (Q9Y5X4 whole entry, looked up): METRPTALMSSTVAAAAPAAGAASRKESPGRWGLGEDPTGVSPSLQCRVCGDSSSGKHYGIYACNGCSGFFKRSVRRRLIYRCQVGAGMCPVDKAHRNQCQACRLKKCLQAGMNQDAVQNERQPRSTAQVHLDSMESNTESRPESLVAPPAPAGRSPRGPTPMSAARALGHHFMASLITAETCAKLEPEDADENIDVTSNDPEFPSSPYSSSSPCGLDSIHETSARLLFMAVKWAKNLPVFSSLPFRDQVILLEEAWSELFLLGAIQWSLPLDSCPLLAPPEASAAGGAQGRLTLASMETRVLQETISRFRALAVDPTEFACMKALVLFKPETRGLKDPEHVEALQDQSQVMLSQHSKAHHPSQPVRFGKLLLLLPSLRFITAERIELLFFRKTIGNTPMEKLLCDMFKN
#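 System: GST-tagged NR2E3 plus biotinylated RetCOR corepressor; Buffer or medium: pH 7.5 Tris-based buffer; Probe or stimulus: RetCOR corepressor, biotinylated, 7 nM; Doses: compound at 4.8 µM, single dose; Schedule: 5 h incubation at 4 °C; Technique: time-resolved FRET; Evaluation: percent inhibition of TR-FRET ratio; Replication: one well per compound, singlicate testing.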
# miR122 inh – miR-122 Renilla sensor signal increase in Huh7, primary screen, miR-122 inhibitor project, cell-based, single point, plate reader; Huh7 miR-122 Renilla luciferase sensor, 48 h; neutral wells = 0, positive control = 100; activation (reporter increase), % at 12.5 µM; 340,000 compounds, 0.3% hits; AID 602342, 2012;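 active = mean replicate activation score at least 90 and every replicate individually at or above 90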;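 also: higher luciferase means less miR-122 activity so hits act as miR-122 inhibitors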
# NR2E3 ag-2 – NR2E3 agonists in two-hybrid cells, primary screen, cell-based, luminescence, CHO-S, Gal4-NCOR/VP16-NR2E3 | AID 602229, 2012 | luciferase | inhibition of corepressor binding, % at 3.98 µM | 360,000 compounds, 0.35% hits | Photoreceptor-specific nuclear receptor (Homo sapiens), Q9Y5X4;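 active = inhibition above the mean of all tested compounds plus 3 SD, cut at about 70% in these data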;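 also: 0% = DMSO with NR2E3 transfected cells and 100% = cells lacking NR2E3 construct; higher means lower luciferase signal from less NR2E3 corepressor binding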
# * = called active by the depositor; / = not tested or not shown; [ ] = dose if it differs, or a comment. Hits are enriched below; roughly 2.2% of the tested compounds scored in any of these assays.
SMILES,Jurkat NFkB inh,FGF22 binding,697 NFkB inh,NR2E3 ag-1,miR122 inh,NR2E3 ag-2
COCCNC(=O)C[C@H]1C[C@H]2c3cc(NS(C)(=O)=O)ccc3O[C@H]2[C@@H](CO)O1,/,0,/,/,0[16.7 µM],/
Cc1nn(C)cc1NC(=O)C[C@@H]1CC[C@H]2[C@H](COc3ccc(NC(=O)c4cccc(F)c4)cc3C(=O)N2C)O1,/,0,/,/,0[16.7 µM],/
N#Cc1cc(Br)ccc1N=C1CCCN1c1ccccc1,-1,0,2,4,0,-39
CCc1nc(SCC(=O)Nc2cc(C)on2)c2c(C)c(C)sc2n1,2,/,0,1,2,-32
CCCC(=O)Nc1ccc2c(c1)C(=O)N(C)[C@H]1CC[C@@H](CC(=O)NCC(F)(F)F)O[C@H]1CO2,/,0,/,/,143*[16.7 µM],/
Cc1cc(C(=O)Nc2ccc3ccccc3c2)oc1C,-138,0,-174,2,2,-146
COc1ccc(C2c3[nH]c4ccccc4c3CCN2C(=O)c2cc3ncccn3n2)c(F)c1 (configuration not stated),/,43*,/,0,3,-21
CCNC(=O)CSc1nnc(CN2CCCCCC2=O)n1-c1ccccn1,0,43*,-5,2,/,-7
O=C1COc2ccc(-c3n[nH]c(=O)c4ccccc34)cc2N1,-22,43*,14,2,-7,-18
CCNC(=O)C[C@@H]1CC[C@@H]2[C@@H](COc3ccc(NC(=O)Nc4ccccc4C)cc3C(=O)N2C)O1,/,0,/,/,0[16.7 µM],/
CCN(CC(=O)Nc1ccc(C)c(F)c1)CC(=O)NC(C)(C)C,0,43*,3,5,/,11
CCC(CC)c1nnc(NC(=O)C2=NNC(=O)CC2)s1,-11,43*,3,-1,/,-9
C[C@@H](CO)NC(=O)c1nc[nH]c1C(=O)N[C@H](C)c1ccccc1,/,43*,/,/,-2,-9
CCC(=O)N1CC2(C1)[C@H](c1ccccc1)[C@@H](CO)N2C(=O)c1cccnc1,/,0,/,/,/,/
Cc1ccc(NC(=O)COC(=O)/C=C/c2ccc(Br)o2)cc1S(=O)(=O)N(C)C,-12,43*,6,-2,/,-6
C[C@H](NC(=O)c1ccccc1)C(=O)Nc1nc(-c2ccccn2)cs1,-27,43*,-8,-1,/,-24
CCCC(=O)Nc1ccc2c(c1)C(=O)N(C)C[C@H](OC)[C@H](C)CN(C(=O)C1CCCC1)[C@H](C)CO2,/,0,/,/,/,/
CCN(CC)C(=O)C1CCCN(c2ccccc2[N+](=O)[O-])C1 (configuration not stated),2,43*,10,-4,1,-23
C[C@@H]1CN([C@@H](C)CO)C(=O)c2cccc(NS(=O)(=O)c3ccc(Cl)cc3)c2O[C@H]1CN(C)C,/,0,/,/,2[16.7 µM],/
Cc1ccc(C(=O)Cc2ccccc2)cc1,/,44*,/,/,-1,-23
Cc1ccc2nc(C(=O)N3CCc4c([nH]c5ccccc45)C3c3ccccn3)cn2c1 (configuration not stated),-2,43*,-27,1,8,-21
COCC#Cc1cnc2c(c1)C(=O)N([C@@H](C)CO)C[C@@H](C)[C@H](CN(C)S(=O)(=O)c1cccc(OC)c1)O2,/,0,/,/,3[16.7 µM],/
CC(C)CC#Cc1ccc2c(c1)O[C@@H](CN(C)C(=O)NC1CCCC1)[C@H](C)CN([C@@H](C)CO)S2(=O)=O,/,0,/,/,5[16.7 µM],/
NC(=O)c1cc(C(=O)c2ccc(Cl)cc2Cl)c[nH]1,1,44*,-7,-1,-2,-20
Cc1ccc(S(=O)(=O)N2CCCOC2CNC(=O)C(=O)NCCCn2ccnc2)cc1 (configuration not stated),-13,0,21,3,/,-21
SMILES,Jurkat NFkB inh,FGF22 binding,697 NFkB inh,NR2E3 ag-1,miR122 inh,NR2E3 ag-2
CCN(CC)C(=O)C1=C(C)N(Cc2ccccc2)C(=O)C(CC(=O)NC2CC2)C1 (configuration not stated),/,44*,/,/,-3,-36
C/C(=N\NC(=O)CN(c1ccc(Oc2ccccc2)cc1)S(C)(=O)=O)C(C)(C)C,0,44*,-15,-16,/,-20
Cc1ccc(S(=O)(=O)N[C@H]2CC[C@@H](CCNC(=O)C3CCCCC3)O[C@H]2CO)cc1,/,0,/,/,-20[16.7 µM],/
N#C[C@H]1[C@H](c2ccc(-c3ccccc3F)cc2)[C@@H](CO)N1C(=O)C1CC1,/,0,/,/,/,/
CCN(CC(=O)Nc1ccc(NC(C)=O)cc1)C(=O)C12CC3CC(CC(Cl)(C3)C1)C2,6,0,26,-1,2,-1
O=[N+]([O-])c1ccc(C=NNc2ccccc2)cc1,/,0,/,/,2,-13
NC1=NC(=O)/C(=C/c2cc(Br)c(O)c(Br)c2)S1,-6,2.0*,7,-7,/,29
Cc1ccc(CNc2ccc3c(c2)ncn3C)cc1,-29,/,-31,4,0,-104
COCCCNCC(O)COc1cccc2[nH]c(C)cc12 (configuration not stated),17,1.4*,7,4,/,-4
CC(C(=O)NC1C(=O)N2C(C(=O)O)=C(CSc3nnnn3C)CSC12)n1cc(Cl)cn1 (configuration not stated),-1,43*,18,2,/,1
Cc1ccc(C)c(NS(=O)(=O)c2ccc3oc(=O)ccc3c2)c1,8,0,17,-3,29,1
c1ccc(Nc2nc(-c3cccnc3)cs2)nc1,-122,/,-127,1,10,-112
O=C(CNc1ccc2ccccc2c1)N/N=C/c1ccc(OC(=O)/C=C/c2ccco2)cc1,12,44*,-18,-3,/,-3
